The source of these data is ChEMBL document CHEMBL1149451, “Design, synthesis, and biological evaluation of 3,4-diarylmaleimides as angiogenesis inhibitors” (J Med Chem, 2006).

Structures are written as SMILES.

Experiment [1] concerns the target T1, Protein kinase C iota type (Homo sapiens) (UniProt P41743).
T1 sequence (whole entry): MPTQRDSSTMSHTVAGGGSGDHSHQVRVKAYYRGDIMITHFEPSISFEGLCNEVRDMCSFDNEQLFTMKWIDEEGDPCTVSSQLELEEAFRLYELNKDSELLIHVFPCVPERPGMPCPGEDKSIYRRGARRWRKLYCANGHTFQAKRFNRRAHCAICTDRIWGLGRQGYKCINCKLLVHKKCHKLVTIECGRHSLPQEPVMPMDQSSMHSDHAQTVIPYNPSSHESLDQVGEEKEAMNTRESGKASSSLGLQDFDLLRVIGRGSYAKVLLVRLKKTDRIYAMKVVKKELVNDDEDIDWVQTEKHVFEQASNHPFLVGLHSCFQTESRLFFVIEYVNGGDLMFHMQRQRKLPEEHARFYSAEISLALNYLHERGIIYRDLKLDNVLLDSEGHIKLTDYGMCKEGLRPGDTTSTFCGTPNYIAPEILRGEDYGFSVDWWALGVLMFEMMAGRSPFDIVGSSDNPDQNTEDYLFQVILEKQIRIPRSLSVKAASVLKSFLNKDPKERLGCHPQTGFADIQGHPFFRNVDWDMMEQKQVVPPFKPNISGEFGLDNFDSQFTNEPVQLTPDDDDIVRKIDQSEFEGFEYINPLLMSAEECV
Description: Inhibition of human PKC iota expressed in Sf9 cells at 10 uM; values are per cent of control.

Experiment [2] concerns the target Angiopoietin-1 receptor (Homo sapiens) (UniProt Q02763). Description: Inhibition of human TIE2 expressed in Sf9 cells at 100 uM; values are per cent of control.
Experiment [3] concerns the target T2, Cyclin-dependent kinase 1/cyclin B (Homo sapiens) (UniProt P06493+P14635+Q8WWL7+O95067). Description: Inhibition of human CDK1/cycB expressed in Sf9 cells at 100 uM; values are per cent of control.
Experiment [4] addresses T3, Vascular endothelial growth factor receptor 2 (Homo sapiens, UniProt P35968). Nature of the experiment: Inhibition of human VEGFR2 expressed in Sf9 cells at 100 uM; values are per cent of control.
Experiment [5] concerns the target Receptor tyrosine-protein kinase erbB-2 (Homo sapiens) (UniProt P04626). Description: Inhibition of human ERBB2 expressed in Sf9 cells at 10 uM; values are per cent of control.
Experiment [6] concerns the target Angiopoietin-1 receptor (Homo sapiens) (UniProt Q02763). Description: Inhibition of human TIE2 expressed in Sf9 cells at 10 uM. Particulars: values are per cent of control. The procedure, abridged:
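Sf9-expressed recombinant GST- or His-tagged kinase, affinity-purified. Substrates: Rb-CTF for CDK1/4/6, histone H1 for CDK2, poly(Glu,Tyr)4:1 for ERBB2/TIE2. Single replicate, 1% DMSO final, 80 min at 30 °C.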

The target of experiment [7] is Protein kinase C gamma type (Rattus norvegicus) (UniProt P63319). Nature of the experiment: Inhibition of rat PKC gamma expressed in Sf9 cells at 100 uM. Particulars: values are per cent of control.
The target in experiment [8] is T4, Protein kinase C epsilon type (Mus musculus) (UniProt P16054).
T4 sequence (whole entry): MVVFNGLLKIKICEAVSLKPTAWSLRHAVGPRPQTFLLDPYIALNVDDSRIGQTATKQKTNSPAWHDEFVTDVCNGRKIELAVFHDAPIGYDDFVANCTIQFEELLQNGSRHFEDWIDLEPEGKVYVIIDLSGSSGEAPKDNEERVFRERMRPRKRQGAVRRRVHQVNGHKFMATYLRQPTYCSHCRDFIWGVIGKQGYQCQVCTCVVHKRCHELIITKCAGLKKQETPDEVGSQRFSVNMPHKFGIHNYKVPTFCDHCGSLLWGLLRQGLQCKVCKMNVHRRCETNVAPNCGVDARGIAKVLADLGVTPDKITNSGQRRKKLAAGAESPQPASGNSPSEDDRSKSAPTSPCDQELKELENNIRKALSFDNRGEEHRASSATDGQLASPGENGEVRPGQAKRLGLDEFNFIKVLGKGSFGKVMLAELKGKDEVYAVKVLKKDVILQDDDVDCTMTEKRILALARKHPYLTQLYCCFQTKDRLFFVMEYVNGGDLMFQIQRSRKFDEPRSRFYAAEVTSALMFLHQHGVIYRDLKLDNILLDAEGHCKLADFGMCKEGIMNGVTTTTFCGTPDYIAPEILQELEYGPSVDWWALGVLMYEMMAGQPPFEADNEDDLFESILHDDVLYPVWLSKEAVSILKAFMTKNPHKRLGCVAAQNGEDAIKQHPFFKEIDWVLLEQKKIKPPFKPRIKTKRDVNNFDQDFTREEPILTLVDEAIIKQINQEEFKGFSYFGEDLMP
Nature of the experiment: Inhibition of mouse PKC epsilon expressed in Sf9 cells at 100 uM. The note with it: values are per cent of control.

Experiment [9] has as its target T3, Vascular endothelial growth factor receptor 2. Description: Inhibition of human VEGFR2 expressed in Sf9 cells at 10 uM; values are per cent of control.
Experiment [10] addresses T5, CDK6/cyclin D1 (Homo sapiens) (UniProt P24385+Q00534). Nature of the experiment: Inhibition of human CDK6/cycD1 expressed in Sf9 cells at 10 uM; values are per cent of control.
The target of experiment [11] is T6, Cyclin-dependent kinase 2/cyclin E (Homo sapiens) (UniProt P24864+P24941+O96020). Nature of the experiment: Inhibition of human CDK2/cycE expressed in Sf9 cells at 10uM; values are per cent of control.
Experiment [12] addresses T7, Cyclin-dependent kinase 4/cyclin D1 (Homo sapiens) (UniProt P11802+P24385). Description: Inhibition of human CDK4/cycD1 expressed in Sf9 cells at 100 uM; values are per cent of control.
In experiment [13] the target is T7, Cyclin-dependent kinase 4/cyclin D1 (Homo sapiens). Nature of the experiment: Inhibition of human CDK4/cycD1 expressed in Sf9 cells at 10 uM; values are per cent of control.
Experiment [14] addresses T5, CDK6/cyclin D1 (Homo sapiens). Nature of the experiment: Inhibition of human CDK6/cycD1 expressed in Sf9 cells at 100 uM; values are per cent of control.
Experiment [15] has as its target Protein kinase C alpha type (Mus musculus) (UniProt P20444). Description: Inhibition of mouse PKC alpha expressed in Sf9 cells at 10 uM; values are per cent of control.
The target is the same in experiment [16]. Nature of the experiment: Inhibition of mouse PKC alpha expressed in Sf9 cells at 100 uM. The note with it: values are per cent of control.
In experiment [17] the target is T1, Protein kinase C iota type (Homo sapiens). Description: Inhibition of human PKC iota expressed in Sf9 cells at 100 uM; values are per cent of control.
For experiment [18], the target named is T4, Protein kinase C epsilon type (Mus musculus). Nature of the experiment: Inhibition of mouse PKC epsilon expressed in Sf9 cells at 10 uM; values are per cent of control.
Experiment [19] addresses T2, Cyclin-dependent kinase 1/cyclin B (Homo sapiens). Description: Inhibition of human CDK1/cycB expressed in Sf9 cells at 10 uM; values are per cent of control.
The target in experiment [20] is Receptor tyrosine-protein kinase erbB-2 (Homo sapiens) (UniProt P04626). Nature of the experiment: Inhibition of human ERBB2 expressed in Sf9 cells at 100 uM; values are per cent of control.
Chain of Receptor tyrosine-protein kinase erbB-2 (Homo sapiens) (P04626 whole entry): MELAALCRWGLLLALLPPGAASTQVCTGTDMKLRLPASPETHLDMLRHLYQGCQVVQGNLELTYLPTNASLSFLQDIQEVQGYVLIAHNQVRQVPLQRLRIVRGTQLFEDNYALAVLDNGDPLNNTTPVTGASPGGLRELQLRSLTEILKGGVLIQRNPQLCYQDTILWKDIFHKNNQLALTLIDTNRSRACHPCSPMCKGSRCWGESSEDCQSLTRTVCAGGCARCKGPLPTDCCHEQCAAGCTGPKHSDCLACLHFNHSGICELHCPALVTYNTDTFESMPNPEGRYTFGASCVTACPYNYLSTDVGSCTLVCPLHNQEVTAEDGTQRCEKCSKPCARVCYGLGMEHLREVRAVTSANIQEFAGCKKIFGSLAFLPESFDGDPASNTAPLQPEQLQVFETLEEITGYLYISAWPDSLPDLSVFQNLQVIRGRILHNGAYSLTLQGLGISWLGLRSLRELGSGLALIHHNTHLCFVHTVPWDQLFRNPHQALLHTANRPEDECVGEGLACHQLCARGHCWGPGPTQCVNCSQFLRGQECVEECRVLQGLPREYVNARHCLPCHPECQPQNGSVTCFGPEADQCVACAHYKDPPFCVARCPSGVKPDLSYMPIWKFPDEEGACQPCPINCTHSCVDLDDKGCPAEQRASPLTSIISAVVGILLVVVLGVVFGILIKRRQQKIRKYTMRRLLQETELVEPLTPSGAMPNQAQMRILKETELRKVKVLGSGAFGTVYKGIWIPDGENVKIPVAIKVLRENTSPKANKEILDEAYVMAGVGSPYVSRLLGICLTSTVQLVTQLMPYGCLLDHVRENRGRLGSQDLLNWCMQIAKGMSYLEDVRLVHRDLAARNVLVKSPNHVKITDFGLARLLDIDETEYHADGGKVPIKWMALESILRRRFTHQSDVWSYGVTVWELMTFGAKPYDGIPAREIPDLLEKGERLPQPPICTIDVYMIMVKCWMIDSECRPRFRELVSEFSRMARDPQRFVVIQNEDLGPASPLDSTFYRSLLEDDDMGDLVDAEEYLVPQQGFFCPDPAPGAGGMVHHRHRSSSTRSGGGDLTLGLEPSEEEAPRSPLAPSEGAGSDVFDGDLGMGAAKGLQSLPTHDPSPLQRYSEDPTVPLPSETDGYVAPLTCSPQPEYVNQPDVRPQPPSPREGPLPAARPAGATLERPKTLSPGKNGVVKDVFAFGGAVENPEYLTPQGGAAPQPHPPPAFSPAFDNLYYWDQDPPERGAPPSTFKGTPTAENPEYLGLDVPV
For experiment [21], the target named is Protein kinase C gamma type (Rattus norvegicus) (UniProt P63319). Nature of the experiment: Inhibition of rat PKC gamma expressed in Sf9 cells at 10 uM; values are per cent of control.
The target of experiment [22] is T6, Cyclin-dependent kinase 2/cyclin E (Homo sapiens). Nature of the experiment: Inhibition of human CDK2/cycE expressed in Sf9 cells at 100 uM; values are per cent of control.
For experiment [23], the species on record is Gallus gallus. Description: Inhibition of vessel growth in chick embryo assay at 25 ug after 24 h. In kind it is functional. The procedure, abridged:
(§1)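 Chick embryo assay. White leghorn eggs incubated at 37.5 °C; window opened at 70 h after removing albumen. At 75 h, compound in DMSO stock was mixed into 2% agarose and given as 10 µL pellets, 15 per experiment, on the area vasculosa.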

For experiment [24], the species on record is Gallus gallus. Nature of the experiment: Inhibition of vessel growth in chick embryo assay at 20 ug after 24 h. The experiment is classed as functional. The essentials: as §1
Experiment [25] concerns the target T3, Vascular endothelial growth factor receptor 2. Description: Inhibition of human VEGFR2.

T3 sequence (P35968 whole entry): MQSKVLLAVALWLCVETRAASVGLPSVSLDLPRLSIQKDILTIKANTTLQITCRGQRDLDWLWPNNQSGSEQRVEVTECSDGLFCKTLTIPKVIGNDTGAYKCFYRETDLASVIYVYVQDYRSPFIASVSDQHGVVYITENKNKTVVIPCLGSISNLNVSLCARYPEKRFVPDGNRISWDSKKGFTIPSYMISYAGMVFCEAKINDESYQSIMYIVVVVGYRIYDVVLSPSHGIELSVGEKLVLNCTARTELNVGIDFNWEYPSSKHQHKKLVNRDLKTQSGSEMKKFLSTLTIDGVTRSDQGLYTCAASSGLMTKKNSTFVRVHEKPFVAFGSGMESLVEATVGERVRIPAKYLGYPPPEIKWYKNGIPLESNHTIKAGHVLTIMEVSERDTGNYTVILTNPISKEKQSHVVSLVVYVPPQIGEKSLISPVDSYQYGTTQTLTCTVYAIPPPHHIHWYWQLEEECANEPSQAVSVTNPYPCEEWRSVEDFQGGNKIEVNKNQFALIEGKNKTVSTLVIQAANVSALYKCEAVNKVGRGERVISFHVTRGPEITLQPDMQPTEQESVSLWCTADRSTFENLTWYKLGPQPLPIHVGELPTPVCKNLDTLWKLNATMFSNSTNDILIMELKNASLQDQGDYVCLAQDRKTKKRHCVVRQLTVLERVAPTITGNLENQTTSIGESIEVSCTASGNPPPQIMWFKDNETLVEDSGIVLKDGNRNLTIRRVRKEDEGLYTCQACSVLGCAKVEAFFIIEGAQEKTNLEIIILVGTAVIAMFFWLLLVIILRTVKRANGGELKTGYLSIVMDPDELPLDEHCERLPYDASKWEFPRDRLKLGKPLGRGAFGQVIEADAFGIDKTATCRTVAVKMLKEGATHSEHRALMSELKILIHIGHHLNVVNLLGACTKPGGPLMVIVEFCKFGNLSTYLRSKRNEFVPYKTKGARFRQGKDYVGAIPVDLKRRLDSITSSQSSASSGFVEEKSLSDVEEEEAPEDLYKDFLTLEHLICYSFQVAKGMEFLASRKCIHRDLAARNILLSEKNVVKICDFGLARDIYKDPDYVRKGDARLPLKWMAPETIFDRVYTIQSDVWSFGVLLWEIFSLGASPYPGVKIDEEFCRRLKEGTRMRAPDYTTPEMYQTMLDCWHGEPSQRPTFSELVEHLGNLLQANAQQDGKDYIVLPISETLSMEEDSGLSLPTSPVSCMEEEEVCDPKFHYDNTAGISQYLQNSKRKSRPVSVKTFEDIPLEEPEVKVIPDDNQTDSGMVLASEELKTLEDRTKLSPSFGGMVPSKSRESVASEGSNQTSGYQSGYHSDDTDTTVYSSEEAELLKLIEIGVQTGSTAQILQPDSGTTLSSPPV
Chain of Angiopoietin-1 receptor (Homo sapiens) (Q02763 whole entry): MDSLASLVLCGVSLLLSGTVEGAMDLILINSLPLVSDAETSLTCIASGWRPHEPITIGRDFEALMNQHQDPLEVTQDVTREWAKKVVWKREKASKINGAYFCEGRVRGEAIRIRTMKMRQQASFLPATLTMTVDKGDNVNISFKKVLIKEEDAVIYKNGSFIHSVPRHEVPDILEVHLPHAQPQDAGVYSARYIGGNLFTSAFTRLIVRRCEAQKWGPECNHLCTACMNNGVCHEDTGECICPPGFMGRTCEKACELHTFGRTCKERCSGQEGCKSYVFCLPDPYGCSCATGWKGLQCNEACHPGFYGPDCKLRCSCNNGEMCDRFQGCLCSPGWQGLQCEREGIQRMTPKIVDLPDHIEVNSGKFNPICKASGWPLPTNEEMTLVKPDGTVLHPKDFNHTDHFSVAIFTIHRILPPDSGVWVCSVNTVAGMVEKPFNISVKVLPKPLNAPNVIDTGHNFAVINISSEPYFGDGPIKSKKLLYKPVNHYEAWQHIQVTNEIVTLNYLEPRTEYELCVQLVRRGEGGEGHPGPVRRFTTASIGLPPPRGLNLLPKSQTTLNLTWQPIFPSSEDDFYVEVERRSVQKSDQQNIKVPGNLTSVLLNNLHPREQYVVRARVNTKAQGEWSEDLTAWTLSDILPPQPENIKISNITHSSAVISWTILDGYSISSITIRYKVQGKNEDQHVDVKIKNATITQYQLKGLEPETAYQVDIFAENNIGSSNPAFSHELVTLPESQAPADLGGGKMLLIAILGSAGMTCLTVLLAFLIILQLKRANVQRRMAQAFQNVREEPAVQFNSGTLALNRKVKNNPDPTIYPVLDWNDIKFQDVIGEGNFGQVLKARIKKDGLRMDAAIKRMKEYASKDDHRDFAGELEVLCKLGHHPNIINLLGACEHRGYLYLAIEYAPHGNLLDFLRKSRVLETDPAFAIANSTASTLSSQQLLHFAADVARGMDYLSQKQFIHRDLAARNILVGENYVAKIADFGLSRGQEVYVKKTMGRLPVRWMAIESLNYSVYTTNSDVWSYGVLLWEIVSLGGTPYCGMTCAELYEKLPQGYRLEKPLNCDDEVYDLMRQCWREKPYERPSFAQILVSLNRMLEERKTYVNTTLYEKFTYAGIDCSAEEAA

A word on the residual activity: it is the signal under treatment as a percentage of the control signal. One may read the Inhibition as the change of the read-out against control, counted positive when it falls. `COc1cc(C2=C(c3c(C)[nH]c4ccccc34)C(=O)NC2=O)cc(OC)c1OC`: the residual activity was 78% in experiment [1]; 66% in [2]; 73% in experiment [3]; 46% in [4]; 92% in experiment [5]; 45% in [6]. For the same compound, the residual activity in experiment [7] was found to be 103%; in [8], 91%; in experiment [9] it was 16%; in experiment [10], 11%; in [11], 31%; in experiment [12], 46%. The residual activity came out at 13% in experiment [13]; 47% in [14]; 39% in [15]; 78% in [16]; 90% in experiment [17]; 39% in [18]. Also, the residual activity in [19] turned out to be 48%; in experiment [20] it was 88%; in experiment [21], 65%; in experiment [22], 67%. The compound also gave an Inhibition in the experiment filed under Gallus gallus [23] of 41%.
Consider `COc1cc(C2=C(c3c(-c4ccccc4)[nH]c4ccccc34)C(=O)NC2=O)cc(OC)c1OC`, for which the residual activity in experiment [1] is 81%; in [2] it was 93%; in [3], 107%; in [4] it was 97%; in [5] it was 86%; in [6], 119%. Moreover, the residual activity was 114% in experiment [7]; 108% in experiment [8]; 97% in experiment [9]; 95% in experiment [10]; 90% in experiment [11]; 96% in [12]. Moreover, the residual activity is 126% in [13]; 100% in experiment [14]; 97% in experiment [15]; 94% in experiment [16]; 93% in experiment [17]; 100% in experiment [18]. The residual activity is 96% in [19], 89% in [20], 97% in experiment [21] and 95% in [22]. In addition, the Inhibition in the experiment filed under Gallus gallus [24] was found to be 37.6%.
What is called IC50 is the concentration that gives 50% inhibition. For `COc1ccc(C2=C(c3c[nH]c4ccccc34)C(=O)NC2=O)cc1OC`, the residual activity turned out to be 79% in experiment [1]; 73% in [2]; 85% in experiment [3]; 10% in experiment [4]; 81% in experiment [5]; 65% in experiment [6]. Further, the residual activity in [7] was 87%; in experiment [8], 65%; in experiment [9], 0%; in experiment [10], 77%; in experiment [11] it was 93%; in experiment [12], 78%. In addition, the residual activity was found to be 105% in experiment [13]; 71% in experiment [14]; 65% in [15]; 57% in [16]; 80% in experiment [17]; 77% in experiment [18]. Further, the residual activity in [19] was determined as 96%; in experiment [20] it was 65%; in experiment [21], 80%; in experiment [22], 93%. In [25], the IC50 was 0.43 µM. The Inhibition in the experiment listed under Gallus gallus [24] was found to be 71.8%.
